Screens from PubChem BioAssay.
Rows were chosen to be rich in hits. Some 4.7% of all compounds tested hit in one or more screens of this group.
aSyn 5UTR inh = 5' untranslated region of α-synuclein, MLPCN primary screen | alpha-synuclein 5'UTR reporter, inhibitor activity | inhibition, % (tested at 7.5 µM) | actives 0.82% (n = 300,000) | AID 1813; in the data active = inhibition above about 60%;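 also: H4 neuroglioblastoma cells stably carrying SNCA 5'UTR luciferase fusion; 0% = DMSO wells and 100% = positive control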
697 NFkB inh = inhibitors of the PMA/ionomycin-induced NF-kB reporter in 697 B cells; 697 B-cell NF-kB luciferase reporter, 16 h; inhibition, % at 4 µM; actives 0.33% (n = 330,000); AID 435022; in the data active = inhibition above about 35%
VIM-2 inh = inhibitors of Pseudomonas aeruginosa VIM-2 metallo-beta-lactamase | purified VIM-2, nitrocefin hydrolysis, epi-absorbance fluorescence | inhibition, % at 5.6 µM | actives 0.89% (n = 290,000) | AID 1527;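 active = inhibition above the mean of all tested compounds plus 3 SD, cutoff set per screening run, cut at about 7.5% in these data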;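 also: red hydrolysis product quenches plate fluorescence so inhibitors raise well fluorescence; 0% = enzyme with DMSO and 100% = DMSO without enzyme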
Mdm2-MdmX inh = disrupts the human Mdm2-MdmX interaction | actives 3% (n = 330,000) | SaOS-2 split-luciferase Mdm2/MdmX complementation, luminescence | O15151+Q00987 | inhibition, % at 8 µM;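 active = inhibition of at least 50% at 8 µM in the primary screen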
Target sequence (O15151 whole entry, looked up): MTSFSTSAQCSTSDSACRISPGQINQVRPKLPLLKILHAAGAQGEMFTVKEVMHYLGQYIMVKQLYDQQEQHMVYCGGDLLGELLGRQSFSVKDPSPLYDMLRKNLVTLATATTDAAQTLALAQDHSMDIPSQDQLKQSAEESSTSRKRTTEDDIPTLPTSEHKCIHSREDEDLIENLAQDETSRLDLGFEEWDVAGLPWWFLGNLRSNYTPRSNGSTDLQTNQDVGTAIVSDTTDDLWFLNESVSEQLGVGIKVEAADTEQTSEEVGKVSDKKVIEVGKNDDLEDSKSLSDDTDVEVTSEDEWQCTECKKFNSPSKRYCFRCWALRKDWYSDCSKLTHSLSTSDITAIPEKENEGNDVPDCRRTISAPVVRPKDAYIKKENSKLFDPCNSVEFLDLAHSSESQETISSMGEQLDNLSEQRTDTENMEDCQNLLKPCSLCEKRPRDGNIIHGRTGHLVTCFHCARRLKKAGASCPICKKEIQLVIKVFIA
Target sequence (Q00987 whole entry, looked up): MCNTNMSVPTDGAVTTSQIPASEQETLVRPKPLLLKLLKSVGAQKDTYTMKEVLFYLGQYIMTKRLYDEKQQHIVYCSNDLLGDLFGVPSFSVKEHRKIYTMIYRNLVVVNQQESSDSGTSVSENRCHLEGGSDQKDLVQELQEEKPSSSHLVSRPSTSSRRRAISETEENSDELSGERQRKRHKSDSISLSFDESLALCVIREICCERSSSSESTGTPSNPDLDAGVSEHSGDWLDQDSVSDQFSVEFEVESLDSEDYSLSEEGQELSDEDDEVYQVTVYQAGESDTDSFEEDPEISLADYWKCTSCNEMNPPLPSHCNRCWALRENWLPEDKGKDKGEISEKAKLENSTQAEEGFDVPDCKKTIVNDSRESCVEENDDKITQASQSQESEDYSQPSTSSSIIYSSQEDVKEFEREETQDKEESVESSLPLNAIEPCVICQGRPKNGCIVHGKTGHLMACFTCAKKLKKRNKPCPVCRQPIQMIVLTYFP
IMP-1 inh = blocks Pseudomonas aeruginosa IMP-1 metallo-beta-lactamase | inhibition, % at 5.6 µM | purified IMP-1, nitrocefin hydrolysis, epi-absorbance fluorescence | actives 0.45% (n = 290,000);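 active = inhibition above the mean plus 3 SD of all compounds in the same screening run, cut at about 4.5% in these data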;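 also: 0% = IMP-1 with DMSO and 100% = DMSO wells lacking enzyme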
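Test system: recombinant IMP-1 enzyme, purified / Medium: HEPES buffer pH 7.1 with ZnSO4 and Brij 35 / Doses: single dose, 5.6 µM / Times: 25 °C, 15 min preincubation, 25 min reaction / Detection: Epi-absorbance via hydrolysed-nitrocefin quenching of white-plate fluorescence, 480/530 nm, EDTA stop / Evaluation: percent inhibition from optical density relative to buffer-blank wells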
Jurkat NFkB inh = inhibitors of the PMA/ionomycin-induced NF-kB reporter in Jurkat cells; PMA/ionomycin-induced NF-kB luciferase reporter, luminescence; inhibition, % at 4 µM; actives 0.53% (n = 330,000); in the data active = inhibition above about 50%
Jurkat NFkB conf = lowers PMA/ionomycin-induced NF-kB signal in Jurkat cells; shares compounds with Jurkat NFkB inh; Jurkat NF-kB luciferase, 16 h; inhibition, % at 4 µM; actives 27% (n = 2,700);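 active = inhibition reaching about 45% at 4 µM in either replicate, limit read from the data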;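 also: plate controls were PMA/ionomycin stimulated DMSO wells for no effect and unstimulated DMSO wells for full effect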
697 NFkB conf = lowers PMA/ionomycin-induced NF-kB signal in 697 B cells; 697 B-cell NF-kB luciferase, 16 h; shares compounds with 697 NFkB inh; inhibition, % at 4 µM; actives 35% (n = 2,000); in the data active = inhibition mostly above about 28%, no sharp cut-off; inactive = mostly below about 22%
The depositor's hits bear a star; x = no result shown.

SMILES	aSyn 5UTR inh	697 NFkB inh	VIM-2 inh	Mdm2-MdmX inh	IMP-1 inh	Jurkat NFkB inh	Jurkat NFkB conf	697 NFkB conf
CS(=O)(=O)N1N=C(c2cccs2)CC1c1ccccc1O (configuration not stated)	-6	5	-2	18	1	2	x	x
O=C(Nc1ccc(-c2noc(CCc3ccccc3)n2)cc1)c1ccco1	-115	-296	-1	-111	-1	-187	-84	-184
Cc1ccc[n+](CC(=O)/C=C2\N(C)c3ccccc3C2(C)C)c1	-6	48*	-1	-15	0	55*	10	1
CC(C)C(=O)NC(c1ccc(N(C)C)cc1)c1c(O)ccc2ccccc12 (configuration not stated)	-1	30	-2	-14	-3	0	x	x
CCc1nc(N2CCN(C(=O)c3ccccc3)CC2)c2c3c(sc2n1)CCCC3	17	-21	-2	22	-3	-13	x	x
Nc1nc(-c2ccccc2)nc2sc3c(c12)CCCC3	-139	-244	-3	-297	-3	-162	-156	x
CCOc1ccc(-c2cc(C(=O)N/N=C/c3cccnc3)c3ccccc3n2)cc1	16	-393	-2	9	-2	58*	-4	-301
Cn1c(C(=O)Nc2ccc3c(c2)OCO3)cc2sccc21	-245	-140	-2	-200	-1	-160	-63	x
COc1ccc(CCNC(=O)CN(c2cccc([N+](=O)[O-])c2)S(C)(=O)=O)cc1OC	-18	8	-4	11	-3	1	x	x
CN(C)C=Nc1ncc2c3ccccc3n(Cc3ccccc3)c2c1C#N	-14	3	-3	20	-1	-12	x	x
Cc1cc(N/N=C\c2ccccc2)nc(-c2ccccc2O)n1	-138	1	-5	1	-3	-25	x	x
CCNc1nc(NCC)n2c(SC(C(=O)Nc3cc(C)ccc3OC)c3ccccc3)nnc2n1 (configuration not stated)	-7	2	-3	19	-7	-3	x	x
Cc1ccc(C(=O)Nc2cccc(C(F)(F)F)c2)cc1NC(=O)c1ccno1	95*	60*	x	49	x	51*	87*	61*
NC(=O)CSc1nc(C2CC2)nc2sc3c(c12)CCCC3	-109	-225	-2	-342	-2	-189	-70	x
O=C1[C@H]2[C@@H](c3ccc(F)cc3)N3C(=O)N(c4cccc(F)c4)C(=O)[C@@]3(Cc3ccccc3)[C@H]2C(=O)N1C1CCCCC1	8	-2	x	29	x	-3	x	x
Cc1ccc(N=C/C(C(=O)C(F)(F)F)=C(\O)c2cccs2)cc1	-89	-360	3	-153	-2	-100	x	-148
CC(C)NC(=O)C(=O)NCCC1CCCCN1S(=O)(=O)c1cccs1 (configuration not stated)	-7	-10	x	4	x	-6	x	x
O=C(c1noc2c1CCc1ccccc1-2)N1CCc2ccccc2C1	x	x	-1	x	-3	x	x	x
Cc1ccc(-c2cn(-c3ccccc3)c(SCC(=O)NC3CCS(=O)(=O)C3)n2)cc1C (configuration not stated)	-143	-205	0	-48	-1	-160	-119	x
Cn1c(-c2ccccc2F)cc2onc(-c3ccccc3)c2c1=O	x	-349	x	-18	x	-232	-98	-403
CC(C)c1cc(Br)ccc1OCCN1C(=O)NC(C)(C)C1=O	11	4	-1	13	-1	-8	x	x
CCCc1cc(=O)oc2cc(C)cc(OCC(=O)NCCN3CCOCC3)c12	-5	3	-1	35	-3	-10	x	x
CCOc1ccc(CCNC(=O)COC(=O)c2cccc(N(C)C)c2)cc1OCC	-90	-131	x	-40	x	-21	x	x
CC(NC(=O)c1c(O)c2ccccc2n(C)c1=O)c1ccccc1 (configuration not stated)	-17	-36	0	-5	-3	-28	x	x
COc1ccc(-c2cn3ccc4ccccc4c3n2)cc1	-103	-334	-2	-303	-4	-196	-93	-227
SMILES	aSyn 5UTR inh	697 NFkB inh	VIM-2 inh	Mdm2-MdmX inh	IMP-1 inh	Jurkat NFkB inh	Jurkat NFkB conf	697 NFkB conf
CN(C(=O)COC(=O)c1ccc(Br)c(S(=O)(=O)N2CCOCC2)c1)C1CCCCC1	x	-31	x	15	x	2	x	x
O=C(NC(=S)Nc1ccccn1)c1ccccc1	-133	-156	1	-88	-4	-150	26	x
O=C(c1ccc(Cl)c(S(=O)(=O)N2CCCCC2)c1)N1CCN(Cc2ccccc2)CC1	-6	-32	0	26	0	5	x	x
Cc1nn(-c2nc3ccccc3[nH]2)c(N)c1-c1ccccc1	-183	-254	-3	-177	-3	-151	-72	-212
Clc1ccc(C2=NNC(=NCc3ccc4c(c3)OCO4)SC2)cc1	x	x	-3	x	-5	x	x	x
CCOC(=O)c1c(C)[nH]c(N=Nc2ccc(C)cc2)c1C	-271	-263	-4	-168	-4	-140	x	-119
COc1ccc(C(=O)[C@@H]2CC[C@](C)(C(=O)O)C2(C)C)cc1	-3	1	x	-32	x	11	x	x
Cc1cccc(C(=O)O[C@@H]2[C@H](Cc3ccccc3)NS(=O)(=O)[C@H]3C[C@@H]4C=C[C@]23O4)c1	x	-10	x	-35	x	-2	x	x
CCC(=O)c1ccc(OCC(=O)Nc2nn3cnnc3s2)cc1	11	10	-2	-17	-1	-2	x	x
CC1CCN(c2nc3ccc(C(=O)O)cc3s2)CC1	106*	52*	-3	38	-2	83*	78*	42*
O=C(OCC(F)(F)F)c1cccc(COc2ccc3ccccc3c2)c1	107*	58*	-5	35	-3	77*	42	33*
CCCCCNC(=O)c1ccc2c(=O)n(CC3CCCO3)c(=O)[nH]c2c1 (configuration not stated)	26	104*	0	6	-1	99*	44	60*
CC(Nc1ncnc2sccc12)c1ccccc1 (configuration not stated)	45	43*	1	26	0	61*	62*	60*
CC(C)C(=O)OC/C(O)=C(\C#N)c1nc2ccccc2[nH]1	-11	4	2	13	-2	-10	x	x
Cc1c(CC(=O)O)c(=O)oc2c(C)c(OCc3ccc(F)cc3F)ccc12	-8	-1	-1	-7	-1	3	x	x
Cc1cc(Cl)c(S(=O)(=O)N2CCN(c3ccc(F)cc3)CC2)cc1OCC(=O)NC1CCCCC1	37	98*	-4	18	-2	65*	75*	92*
Cc1cc(=S)c2cccc(C)c2[nH]1	-8	3	-2	9	-3	3	x	x
Cc1oc(-c2ccc(Cl)cc2)nc1CN1CCC(C(=O)N2CCN(Cc3ccccc3)CC2)CC1	1	16	1	48	-1	20	x	x
CC(=O)Nc1ccc(N2CCc3c(C)c(C#N)c4nc5ccccc5n4c32)cc1	-4	-18	2	25	-2	44	x	x
CCC(=O)Nc1nc2ccc3sc(C)nc3c2s1	-86	-33	6	3	-3	-38	x	x
